Test results as given in ChEMBL document CHEMBL4834407, “Antiplasmodial Oleanane Triterpenoids from Terminalia albida Root Bark” (J Nat Prod, 2021).

Columns and labels:
Plasmodium falciparum = assay: Antiplasmodial activity against chloroquine-resistant Plasmodium falciparum K1 measured after 72 hrs by lactate dehydrogenase assay; assay type: functional, organism-based; conditions: K1, 72 h
Summary of the method: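 In vitro lactate dehydrogenase read-out on the chloroquine-resistant P. falciparum K1 strain; chloroquine was the reference drug.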

Staphylococcus aureus = assay: Antibacterial activity against Staphylococcus aureus ATCC6538; assay type: functional, organism-based
Summary of the method: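 S. aureus panel with doxycycline as reference drug; IC50 reported in µM.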

[1] = Selectivity index, ratio of CC50 for cytotoxicity against human MRC5 cells to IC50 for antiplasmodial activity against chloroquine-resistant plasmodium falciparum K1; assay type: toxicity, cell-based; conditions: read-out: Ratio CC50/IC50
Summary of the method: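 Ratio of the MRC-5 value (human foetal lung fibroblasts, tamoxifen as cytotoxicity control) to the P. falciparum K1 value (lactate dehydrogenase assay, chloroquine control).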

[2] = Cytotoxicity against human MRC5 cells measured after 7 days by MTT assay; assay type: cell-based; conditions: time 7 day
Summary of the method: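 MRC-5 human foetal lung fibroblasts; tamoxifen as positive control; IC50 reported in µM.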

Candida albicans = assay: Antifungal activity against Candida albicans ATCC59630; assay type: functional, organism-based
Summary of the method: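 C. albicans panel with flucytosine as reference drug; IC50 reported in µM.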

Row | Structure (SMILES) | IC50 (Plasmodium falciparum) [µM] | IC50 (Staphylococcus aureus) [µM] | selectivity ratio [1] | CC50 at 168 h [2] [µM] | IC50 (Candida albicans) [µM]
1 | CC1(C)CC[C@]2(C(=O)O)CC[C@]3(C)C(=CC(=O)[C@@H]4[C@@]5(C)C[C@@H](O)[C@H](O)[C@](C)(CO)[C@@H]5CC[C@]43C)[C@@H]2[C@@H]1O | 6.1 | > 64 | > 10.5 | > 64 | > 64
2 | C[C@]1(CO)CC[C@]2(C(=O)O)CC[C@]3(C)C(=CC[C@@H]4[C@@]5(C)C[C@@H](O)[C@H](O)[C@@](C)(CO)[C@@H]5CC[C@]43C)[C@@H]2C1 | 48.9 | > 64 | > 1.31 | > 64 | > 64
3 | CC1(C)C=C2C3=CC(=O)[C@@H]4[C@@]5(C)C[C@@H](O)[C@H](O)[C@@](C)(CO)[C@@H]5CC[C@@]4(C)[C@]3(C)CC[C@@]2(C(=O)O)CC1 | 6.9 | > 64 | > 9.27 | > 64 | > 64
4 | CC1(C)CC[C@]2(C(=O)O[C@@H]3O[C@H](CO)[C@@H](O)[C@H](O)[C@H]3O)CC[C@]3(C)C(=CC(=O)[C@@H]4[C@@]5(C)C[C@@H](O)[C@H](O)[C@](C)(CO)[C@@H]5CC[C@]43C)[C@@H]2[C@H]1O | 9.1 | > 64 | > 7 | > 64 | > 64
5 | C[C@H]1c2cccc(O)c2C(=O)C2=C(O)[C@]3(O)C(=O)C(C(N)=O)=C(O)[C@@H](N(C)C)[C@@H]3[C@@H](O)[C@@H]21 [DOXYCYCLINE] |  | 0.28 |  |  | 
6 | Nc1nc(=O)[nH]cc1F [FLUCYTOSINE] |  |  |  |  | 0.7
7 | CC1(C)CC[C@]2(C(=O)O[C@@H]3O[C@H](CO)[C@@H](O)[C@H](O)[C@H]3O)CC[C@]3(C)C(=CC(=O)[C@@H]4[C@@]5(C)C[C@@H](O)[C@H](O)[C@@](C)(CO)[C@@H]5CC[C@]43C)[C@@H]2[C@H]1O | 11.3 | > 64 | > 5.7 | > 64 | > 64
8 | CC1(C)CC[C@]2(C(=O)O[C@@H]3O[C@H](CO)[C@@H](O)[C@H](O)[C@H]3O)CC[C@]3(C)C(=CC(=O)[C@@H]4[C@@]5(C)C[C@@H](O)[C@H](O)[C@@](C)(CO)[C@@H]5CC[C@]43C)[C@@H]2[C@@H]1O | 13.9 | > 64 | > 4.6 | > 64 | > 64
9 | CC1(C)CC[C@]2(C(=O)O)CC[C@]3(C)C(=CC(=O)[C@@H]4[C@@]5(C)C[C@@H](O)[C@H](O)[C@@](C)(CO)[C@@H]5CC[C@]43C)[C@@H]2[C@H]1O | 10.1 | > 64 | > 6.3 | > 64 | > 64
10 | CC1(C)CC[C@]2(C(=O)O)CC[C@]3(C)C(=CC(=O)[C@@H]4[C@@]5(C)C[C@@H](O)[C@H](O)[C@](C)(CO)[C@@H]5CC[C@]43C)[C@@H]2[C@H]1O | 6.1 | > 64 | > 10.5 | > 64 | > 64
